In ChEMBL document CHEMBL1136157, “Synthesis of 3a,4-dihydro-3H-[1]benzopyrano[4,3-c]isoxazoles, displaying combined 5-HT uptake inhibiting and alpha(2)-adrenoceptor antagonistic activities: a novel series of potential antidepressants” (Bioorg Med Chem Lett, 2003):

Target: Sodium-dependent serotonin transporter (Rattus norvegicus) (UniProt P31652)
Assay: In vivo effective dose required to inhibit p-chloroamphetamine induced excitation in rats upon subcutaneous administration
Type: functional, organism-based
In short: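 Overnight-starved male Wistar rats (200–250 g) given test compound or solvent sc 1 h before p-chloroamphetamine (5 mg/10 mL/kg, sc). Excitation scored over a 15-min interval starting 45 min after pCA. A score <2 was the all-or-nothing criterion for inhibition (1.0% false positives, n>200). ED50 in mg/kg.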

Sequence of Sodium-dependent serotonin transporter (Rattus norvegicus) (P31652 whole entry): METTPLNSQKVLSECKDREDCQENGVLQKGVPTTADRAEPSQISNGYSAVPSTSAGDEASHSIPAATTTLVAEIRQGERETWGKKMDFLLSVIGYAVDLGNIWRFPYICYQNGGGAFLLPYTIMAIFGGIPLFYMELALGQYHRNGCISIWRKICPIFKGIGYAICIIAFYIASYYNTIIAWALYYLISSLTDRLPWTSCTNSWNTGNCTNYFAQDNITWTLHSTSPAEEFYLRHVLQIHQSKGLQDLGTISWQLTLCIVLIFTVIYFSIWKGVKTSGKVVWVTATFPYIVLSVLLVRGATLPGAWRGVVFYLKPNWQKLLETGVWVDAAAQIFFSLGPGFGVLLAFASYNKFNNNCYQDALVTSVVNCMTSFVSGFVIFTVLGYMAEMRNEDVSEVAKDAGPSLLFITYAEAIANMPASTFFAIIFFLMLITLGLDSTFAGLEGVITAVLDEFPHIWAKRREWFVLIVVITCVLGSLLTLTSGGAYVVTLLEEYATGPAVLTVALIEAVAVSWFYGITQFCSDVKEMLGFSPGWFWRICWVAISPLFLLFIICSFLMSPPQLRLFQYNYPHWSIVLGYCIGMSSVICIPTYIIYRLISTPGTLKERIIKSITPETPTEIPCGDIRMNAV

Row | Compound | ED50
1 | COc1cc2c(cc1OC)C1=NOC(CN3CCN(CCCc4ccccc4)CC3)C1CO2 (stereo not given) | 5 mg/kg
2 | COc1cc2c(cc1OC)C1=NO[C@@H](CN3CCN(C/C=C/c4ccccc4)CC3)[C@@H]1CO2 (stereo in doubt; (+)5) [listing 1 of 2 here] | 0.51 mg/kg
3 | COc1cc2c(cc1OC)C1=NOC(CN3CCN(Cc4cnc5ccccc5c4)CC3)C1CO2 (stereo not given) | 5 mg/kg
4 | COc1cc2c(cc1OC)C1=NOC(CN3CCN(Cc4ccc5ccccc5c4)CC3)C1CO2 (stereo not given) | 0.79 mg/kg
5 | COc1cc2c(cc1OC)C1=NOC(CN3CCN(CC4=Cc5ccccc5C4)CC3)C1CO2 (stereo not given) | 0.32 mg/kg

Target: Adrenergic receptor alpha-2 (Rattus norvegicus) (UniProt P22086+P19328+P22909)
Assay: In vivo effective dose required to inhibit xylazine-induced loss of righting in rats upon subcutaneous administration
Type: functional, organism-based

Row | Compound | ED50
6 | COc1cc2c(cc1OC)C1=NO[C@@H](CN3CCN(C/C(C)=C/c4ccccc4)CC3)[C@@H]1CO2 (stereo in doubt; (+)15f) [listing 1 of 2 here] | 3.1 mg/kg
7 | COc1cc2c(cc1OC)C1=NOC(CN3CCN(CCCc4ccccc4)CC3)C1CO2 (stereo not given) | 2.5 mg/kg
8 | COc1cc2c(cc1OC)C1=NO[C@@H](CN3CCN(C/C=C/c4ccccc4)CC3)[C@@H]1CO2 (stereo in doubt; (+)5) [listing 1 of 2 here] | 2.5 mg/kg
9 | COc1cc2c(cc1OC)C1=NOC(CN3CCN(Cc4cnc5ccccc5c4)CC3)C1CO2 (stereo not given) | 5 mg/kg
10 | COc1cc2c(cc1OC)C1=NOC(CN3CCN(C/C(C)=C/c4ccccc4)CC3)C1CO2 (stereo not given) | 1 mg/kg
11 | COc1cc2c(cc1OC)C1=NO[C@@H](CN3CCN(C/C(C)=C/c4ccccc4)CC3)[C@@H]1CO2 (stereo in doubt; (-)15f) [listing 1 of 2 here] | > 10 mg/kg
12 | COc1cc2c(cc1OC)C1=NOC(CN3CCN(Cc4ccc5ccccc5c4)CC3)C1CO2 (stereo not given) | 5 mg/kg
13 | COc1cc2c(cc1OC)C1=NOC(CN3CCN(CC4=Cc5ccccc5C4)CC3)C1CO2 (stereo not given) | 10 mg/kg

Target: T1, Alpha-2A adrenergic receptor (Homo sapiens, UniProt P08913)
T1 sequence (P08913 whole entry): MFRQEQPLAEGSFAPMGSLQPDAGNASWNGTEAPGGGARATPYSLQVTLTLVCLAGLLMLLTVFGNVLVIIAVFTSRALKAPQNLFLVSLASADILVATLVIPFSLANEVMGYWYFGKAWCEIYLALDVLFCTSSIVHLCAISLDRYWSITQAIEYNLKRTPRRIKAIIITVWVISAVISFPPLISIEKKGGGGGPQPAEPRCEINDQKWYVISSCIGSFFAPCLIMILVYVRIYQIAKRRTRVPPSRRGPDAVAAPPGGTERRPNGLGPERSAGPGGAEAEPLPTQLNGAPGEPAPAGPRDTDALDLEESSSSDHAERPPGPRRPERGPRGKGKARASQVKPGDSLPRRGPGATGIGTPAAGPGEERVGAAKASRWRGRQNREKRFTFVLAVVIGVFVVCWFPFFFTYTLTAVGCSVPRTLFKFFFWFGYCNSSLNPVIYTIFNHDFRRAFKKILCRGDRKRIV
Assay: In vitro binding affinity towards human alpha-2A adrenergic receptor using [3H]rauwolscine

Row | Compound | Ki
14 | COc1cc2c(cc1OC)C1=NOC(CN3CCN(CCC(=O)c4ccccc4)CC3)C1CO2 (stereo not given) | 12 nM
15 | COc1cc2c(cc1OC)C1=NOC(CN3CCN(Cc4csc5ccccc45)CC3)C1CO2 (stereo not given) | 66 nM
16 | COc1cc2c(cc1OC)C1=NOC(CN3CCN(CCCc4ccccc4)CC3)C1CO2 (stereo not given) | 26 nM
17 | COc1cc2c(cc1OC)C1=NOC(CN3CCN(Cc4cnc5ccccc5c4)CC3)C1CO2 (stereo not given) | 34 nM
18 | COc1cc2c(cc1OC)C1=NOC(CN3CCN(CC4=Cc5ccccc5C4)CC3)C1CO2 (stereo not given) | 22 nM

Target: T2, Alpha-2C adrenergic receptor (Homo sapiens, UniProt P18825)
T2 sequence (P18825 whole entry): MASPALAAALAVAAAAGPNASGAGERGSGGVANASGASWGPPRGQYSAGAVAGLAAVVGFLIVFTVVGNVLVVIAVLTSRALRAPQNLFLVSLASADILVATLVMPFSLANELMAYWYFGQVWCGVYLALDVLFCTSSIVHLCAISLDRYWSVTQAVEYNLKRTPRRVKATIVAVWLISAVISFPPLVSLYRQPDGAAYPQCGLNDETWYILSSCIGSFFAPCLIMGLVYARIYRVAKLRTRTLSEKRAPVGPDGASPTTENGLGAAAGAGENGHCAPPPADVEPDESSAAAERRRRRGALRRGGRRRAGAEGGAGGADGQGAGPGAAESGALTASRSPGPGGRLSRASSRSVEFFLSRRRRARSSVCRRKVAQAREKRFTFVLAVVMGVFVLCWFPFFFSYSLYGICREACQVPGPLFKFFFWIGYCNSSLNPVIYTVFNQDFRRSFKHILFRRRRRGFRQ
Assay: In vitro binding affinity towards human adrenergic alpha-2C adrenergic receptor using [3H]rauwolscine

Row | Compound | Ki
19 | COc1cc2c(cc1OC)C1=NOC(CN3CCN(CCC(=O)c4ccccc4)CC3)C1CO2 (stereo not given) | 5.3 nM
20 | COc1cc2c(cc1OC)C1=NO[C@@H](CN3CCN(Cc4ccc5ccccc5c4)CC3)[C@@H]1CO2 (stereo in doubt; (-)15h) | 9.5 nM
21 | COc1cc2c(cc1OC)C1=NO[C@@H](CN3CCN(Cc4ccc5ccccc5c4)CC3)[C@@H]1CO2 (stereo in doubt; (+)15h) | 0.8 nM
22 | COc1cc2c(cc1OC)C1=NO[C@@H](CN3CCN(C/C=C(\C)c4ccccc4)CC3)[C@@H]1CO2 (stereo in doubt; (+)15g) | 0.2 nM
23 | COc1cc2c(cc1OC)C1=NO[C@@H](CN3CCN(C/C(C)=C/c4ccccc4)CC3)[C@@H]1CO2 (stereo in doubt; (+)15f) [listing 2 of 2 here] | 0.1 nM
24 | COc1cc2c(cc1OC)C1=NOC(CN3CCN(Cc4csc5ccccc45)CC3)C1CO2 (stereo not given) | 13 nM
25 | COc1cc2c(cc1OC)C1=NOC(CN3CCN(CCCc4ccccc4)CC3)C1CO2 (stereo not given) | 1.9 nM
26 | COc1cc2c(cc1OC)C1=NOC(CN3CCN(Cc4cnc5ccccc5c4)CC3)C1CO2 (stereo not given) | 30 nM
27 | COc1cc2c(cc1OC)C1=NO[C@@H](CN3CCN(C/C=C(\C)c4ccccc4)CC3)[C@@H]1CO2 (stereo in doubt; (-)15g) | 10 nM
28 | COc1cc2c(cc1OC)C1=NOC(CN3CCN(C/C(C)=C/c4ccccc4)CC3)C1CO2 (stereo not given) | 0.2 nM
29 | COc1cc2c(cc1OC)C1=NO[C@@H](CN3CCN(C/C(C)=C/c4ccccc4)CC3)[C@@H]1CO2 (stereo in doubt; (-)15f) [listing 2 of 2 here] | 1.4 nM
30 | COc1cc2c(cc1OC)C1=NOC(CN3CCN(Cc4ccc5ccccc5c4)CC3)C1CO2 (stereo not given) | 3.1 nM
31 | COc1cc2c(cc1OC)C1=NOC(CN3CCN(CC4=Cc5ccccc5C4)CC3)C1CO2 (stereo not given) | 4.7 nM

Target: T3, Alpha-2B adrenergic receptor (Homo sapiens, UniProt P18089)
T3 sequence (P18089 whole entry): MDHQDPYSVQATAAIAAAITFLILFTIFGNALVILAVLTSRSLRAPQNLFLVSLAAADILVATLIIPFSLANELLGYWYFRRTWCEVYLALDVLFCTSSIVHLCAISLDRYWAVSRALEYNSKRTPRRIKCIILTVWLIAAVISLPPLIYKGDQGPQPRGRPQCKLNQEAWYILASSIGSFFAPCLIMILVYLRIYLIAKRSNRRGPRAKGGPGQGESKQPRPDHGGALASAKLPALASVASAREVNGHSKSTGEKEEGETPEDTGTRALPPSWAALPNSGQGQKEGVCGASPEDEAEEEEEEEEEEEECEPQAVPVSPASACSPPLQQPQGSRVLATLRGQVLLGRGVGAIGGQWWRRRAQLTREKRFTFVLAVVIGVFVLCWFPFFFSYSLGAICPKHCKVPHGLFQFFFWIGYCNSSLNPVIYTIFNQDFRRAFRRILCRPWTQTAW
Assay: In vitro binding affinity towards human alpha-2B adrenergic receptor using [3H]rauwolscine

Row | Compound | Ki
32 | COc1cc2c(cc1OC)C1=NO[C@@H](CN3CCN(Cc4ccc5ccccc5c4)CC3)[C@@H]1CO2 (stereo in doubt; (-)15h) | 95 nM
33 | COc1cc2c(cc1OC)C1=NO[C@@H](CN3CCN(C/C=C/c4ccccc4)CC3)[C@@H]1CO2 (stereo in doubt; (+)5) [listing 2 of 2 here] | 14 nM
34 | COc1cc2c(cc1OC)C1=NO[C@@H](CN3CCN(Cc4ccc5ccccc5c4)CC3)[C@@H]1CO2 (stereo in doubt; (+)15h) | 14 nM
35 | COc1cc2c(cc1OC)C1=NO[C@@H](CN3CCN(C/C=C(\C)c4ccccc4)CC3)[C@@H]1CO2 (stereo in doubt; (+)15g) | 14 nM
36 | COc1cc2c(cc1OC)C1=NO[C@@H](CN3CCN(C/C=C/c4ccccc4)CC3)[C@@H]1CO2 (stereo in doubt; (-)5) | 42 nM
37 | COc1cc2c(cc1OC)C1=NO[C@@H](CN3CCN(C/C(C)=C/c4ccccc4)CC3)[C@@H]1CO2 (stereo in doubt; (+)15f) [listing 2 of 2 here] | 3 nM
38 | COc1cc2c(cc1OC)C1=NOC(CN3CCN(Cc4csc5ccccc45)CC3)C1CO2 (stereo not given) | 370 nM
39 | COc1cc2c(cc1OC)C1=NOC(CN3CCN(CCCc4ccccc4)CC3)C1CO2 (stereo not given) | 42 nM
40 | COc1cc2c(cc1OC)C1=NOC(CN3CCN(Cc4cnc5ccccc5c4)CC3)C1CO2 (stereo not given) | > 1000 nM
41 | COc1cc2c(cc1OC)C1=NO[C@@H](CN3CCN(C/C=C(\C)c4ccccc4)CC3)[C@@H]1CO2 (stereo in doubt; (-)15g) | 405 nM
42 | COc1cc2c(cc1OC)C1=NOC(CN3CCN(C/C(C)=C/c4ccccc4)CC3)C1CO2 (stereo not given) | 7.5 nM
43 | COc1cc2c(cc1OC)C1=NO[C@@H](CN3CCN(C/C(C)=C/c4ccccc4)CC3)[C@@H]1CO2 (stereo in doubt; (-)15f) [listing 2 of 2 here] | 15 nM
44 | COc1cc2c(cc1OC)C1=NOC(CN3CCN(Cc4ccc5ccccc5c4)CC3)C1CO2 (stereo not given) | 49 nM
45 | COc1cc2c(cc1OC)C1=NOC(CN3CCN(CC4=Cc5ccccc5C4)CC3)C1CO2 (stereo not given) | 315 nM
